Assay results taken from PMC4539048 (Science translational medicine, 2015).
≈ marks a conversion by molar mass, not a printed value. Marks after values point to notes of the source that are not given here.

Assays:
Pharmacokinetics in mice = assay type: in vivo; conditions: female, Swiss outbred, mouse, plasma
Method in brief: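 Single-dose PK in female Swiss outbred mice or male beagle dogs, dosed IV and orally in a range of formulations. Blood was drawn into anticoagulant tubes and plasma separated by centrifugation. Compound was quantified by LC/MS, typically in 2–6 animals per study, with SD given where n>2.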

P. falciparum 3D7 [1] = assay: Blood-stage phenotype and development by microscopy; assay type: cell-based; conditions: 10xEC50, 48 h
Method in brief: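 Giemsa-stained smears were scored by microscopy, at least 200 cells per condition, for stage arrest and morphology. Standard antimalarials served as controls.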

panel of human kinases = assay: Panel of human kinases; assay type: biochemical; conditions: University of Dundee
P. berghei DHODH = conditions: cited from earlier work
CYP enzymes = assay: CYP induction in human hepatocytes; assay type: in vitro ADME
[2] = Chemical and physical stability; assay type: physicochemical
P. falciparum 3D7 [3] = assay: In vitro P. falciparum 3D7 growth inhibition; assay type: cell-based; conditions: Plasmodium falciparum, 3D7, read-out: P. falciparum 3D7 growth inhibition EC50
Method in brief: (§1)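 SYBR-green growth assay on P. falciparum 3D7 and drug-resistant lines, including chloroquine- and pyrimethamine-resistant parasites, cultured in RPMI-1640 with 0.5% Albumax-II. At least triplicate data per concentration. EC50 from the log(inhibitor) vs response variable-slope (four-parameter) fit by nonlinear least squares, reported with 95% confidence intervals of the fit.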

[4] = tested on: G6PD-deficient human red blood cells; assay type: in vivo, NOD-SCID mice; conditions: blood type A- G6PD-deficient human red blood cells
[5] = tested on: P. falciparum Dd2 and resistant clones; assay: microbe, parasite or virus in culture; assay type: cell-based; conditions: Plasmodium falciparum, DD2|DSM265, read-out: DSM265 Dd2 EC50, Dd2/wt
[6] = tested on: 9 strains of P. falciparum; assay: In vitro blood-stage activity on 9 strains of P. falciparum; assay type: cell-based; conditions: Plasmodium falciparum, read-out: EC50 range over all tested strains
Method in brief: as §1

[7] = tested on: P. falciparum Pf3D7_0087/N9; assay: P. falciparum SCID mouse 4-day dosing efficacy model; assay type: in vivo
[8] = target: human ether-a-go-go related gene (hERG) K+ channel (Homo sapiens, UniProt Q12809); assay: hERG patch clamp assay; assay type: cell-based
Sequence of human ether-a-go-go related gene (hERG) K+ channel (Q12809 whole entry): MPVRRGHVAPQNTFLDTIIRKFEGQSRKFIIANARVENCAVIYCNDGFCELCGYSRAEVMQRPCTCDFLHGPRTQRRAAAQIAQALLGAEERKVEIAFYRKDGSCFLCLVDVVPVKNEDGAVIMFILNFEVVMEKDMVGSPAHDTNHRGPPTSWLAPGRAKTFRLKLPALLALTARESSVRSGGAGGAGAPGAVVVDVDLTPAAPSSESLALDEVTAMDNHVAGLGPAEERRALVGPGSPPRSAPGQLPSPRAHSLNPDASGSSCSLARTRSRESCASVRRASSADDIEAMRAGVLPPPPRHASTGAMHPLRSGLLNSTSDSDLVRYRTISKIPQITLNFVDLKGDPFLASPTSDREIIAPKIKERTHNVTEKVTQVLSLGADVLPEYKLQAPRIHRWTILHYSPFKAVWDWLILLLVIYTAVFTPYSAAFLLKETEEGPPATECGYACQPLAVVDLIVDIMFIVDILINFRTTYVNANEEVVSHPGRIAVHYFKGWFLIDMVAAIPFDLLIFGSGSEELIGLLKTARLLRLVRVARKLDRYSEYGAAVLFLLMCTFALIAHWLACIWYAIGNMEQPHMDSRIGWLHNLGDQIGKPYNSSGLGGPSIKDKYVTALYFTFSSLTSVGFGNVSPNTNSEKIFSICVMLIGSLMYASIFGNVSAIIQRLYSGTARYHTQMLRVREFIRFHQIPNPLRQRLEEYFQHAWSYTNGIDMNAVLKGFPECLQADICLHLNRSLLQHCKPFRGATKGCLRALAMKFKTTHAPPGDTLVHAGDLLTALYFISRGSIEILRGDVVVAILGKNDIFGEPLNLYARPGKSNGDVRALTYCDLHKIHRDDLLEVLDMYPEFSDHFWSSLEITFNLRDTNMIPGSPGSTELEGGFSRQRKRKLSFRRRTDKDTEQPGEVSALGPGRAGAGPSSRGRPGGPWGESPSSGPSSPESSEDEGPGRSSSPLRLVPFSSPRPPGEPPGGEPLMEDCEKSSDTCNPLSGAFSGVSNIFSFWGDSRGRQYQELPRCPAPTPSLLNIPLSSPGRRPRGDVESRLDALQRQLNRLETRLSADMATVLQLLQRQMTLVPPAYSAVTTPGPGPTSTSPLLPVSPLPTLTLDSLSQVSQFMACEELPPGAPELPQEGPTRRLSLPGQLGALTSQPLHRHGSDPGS

[9] = tested on: key CYP enzymes (not individually named); assay: CYP inhibition in human liver microsomes; assay type: in vitro ADME
Method in brief: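 Inhibition of CYP isoforms was measured by a substrate-specific approach in human liver microsomes.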

[10] = Human pharmacokinetic prediction
[11] = Cardiac safety by telemetry in conscious dogs; assay type: in vivo
P. falciparum parasites = assay: Drug combination, fixed-ratio isobologram method; assay type: cell-based; conditions: artemisinin derivatives, OZ439, chloroquine, piperaquine, pyronaridine, mefloquine, lumefantrine, atovaquone, proguanil, P218, pyrimethamine
P. falciparum gametes = assay: Dual gamete formation assay; assay type: cell-based
rabbit DHODH = rabbit DHODH (Oryctolagus cuniculus, UniProt G1SWF3); assay: DHODH inhibition, DCIP spectrophotometric assay; assay type: biochemical
Sequence of rabbit DHODH (G1SWF3 1-395): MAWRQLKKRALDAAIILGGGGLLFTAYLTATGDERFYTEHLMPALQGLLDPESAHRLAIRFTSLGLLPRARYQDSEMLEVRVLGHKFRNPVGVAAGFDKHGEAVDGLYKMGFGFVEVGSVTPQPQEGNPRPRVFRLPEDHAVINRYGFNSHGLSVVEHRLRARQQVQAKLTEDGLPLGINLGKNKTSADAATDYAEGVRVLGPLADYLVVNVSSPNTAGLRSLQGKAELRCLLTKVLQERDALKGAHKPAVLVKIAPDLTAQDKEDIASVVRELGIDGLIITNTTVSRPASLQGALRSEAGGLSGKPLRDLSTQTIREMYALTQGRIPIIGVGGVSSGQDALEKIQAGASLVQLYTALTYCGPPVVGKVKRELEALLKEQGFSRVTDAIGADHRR

[12] = Intravenous pharmacokinetics in monkeys and dogs; assay type: in vivo; conditions: male (dogs), female (monkeys), macaque (monkeys), beagle (dogs), monkey, dog, plasma
Method in brief: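 Male beagle dogs and female macaque monkeys received a single intravenous dose. Blood was collected into anticoagulant tubes and plasma was separated by centrifugation. Parent compound and metabolites were quantified by LC/MS. Typically 2–6 animals were used per study, with standard deviation given where n>2.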

[13] = Plasma protein binding, mouse; assay type: in vitro ADME
CYP2C8 = CYP2C8 (Homo sapiens, UniProt P10632); assay: Metabolism by individual human CYP enzymes; assay type: in vitro ADME; conditions: CYP2C8 Supersomes
Sequence of CYP2C8 (P10632 whole entry): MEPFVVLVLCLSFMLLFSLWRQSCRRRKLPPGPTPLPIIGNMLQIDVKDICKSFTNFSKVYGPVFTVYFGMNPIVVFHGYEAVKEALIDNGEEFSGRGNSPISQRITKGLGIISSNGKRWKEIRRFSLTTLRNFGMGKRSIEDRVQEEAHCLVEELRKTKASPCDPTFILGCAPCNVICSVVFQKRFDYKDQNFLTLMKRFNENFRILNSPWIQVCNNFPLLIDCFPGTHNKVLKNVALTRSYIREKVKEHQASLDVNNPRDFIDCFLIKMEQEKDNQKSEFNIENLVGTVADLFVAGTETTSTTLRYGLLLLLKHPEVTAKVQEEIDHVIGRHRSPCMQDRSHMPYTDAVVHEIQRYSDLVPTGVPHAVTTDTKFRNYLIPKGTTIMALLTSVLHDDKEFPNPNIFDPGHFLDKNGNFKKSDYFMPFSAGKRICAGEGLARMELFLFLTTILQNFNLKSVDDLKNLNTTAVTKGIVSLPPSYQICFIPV

P. yoelii DHODH = conditions: cited from earlier work
CYP2C19 = CYP2C19 (Homo sapiens, UniProt P33261); assay: Metabolism by individual human CYP enzymes; assay type: in vitro ADME; conditions: CYP2C19 Supersomes
Sequence of CYP2C19 (P33261 whole entry): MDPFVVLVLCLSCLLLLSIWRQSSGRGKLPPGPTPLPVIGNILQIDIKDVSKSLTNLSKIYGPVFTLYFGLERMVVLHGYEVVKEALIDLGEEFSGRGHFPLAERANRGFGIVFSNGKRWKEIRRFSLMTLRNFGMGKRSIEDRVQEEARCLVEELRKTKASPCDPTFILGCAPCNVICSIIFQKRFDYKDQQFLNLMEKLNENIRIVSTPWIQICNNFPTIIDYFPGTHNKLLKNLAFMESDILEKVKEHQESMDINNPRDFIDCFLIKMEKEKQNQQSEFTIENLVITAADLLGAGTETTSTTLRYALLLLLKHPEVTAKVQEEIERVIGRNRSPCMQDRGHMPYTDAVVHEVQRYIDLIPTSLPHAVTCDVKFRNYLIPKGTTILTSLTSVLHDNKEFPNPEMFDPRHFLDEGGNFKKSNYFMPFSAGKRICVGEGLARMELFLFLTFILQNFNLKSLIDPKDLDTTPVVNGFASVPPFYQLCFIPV

[14] = tested on: P. falciparum early stage gametocytes stage III – IV; strain NF54; assay: Early stage gametocyte assay; assay type: cell-based
[15] = tested on: Salmonella typhimurium-E. coli; assay: 5-strain bacterial reverse mutation assay
[16] = 7-day repeat dose toxicity study in mice; assay type: in vivo; conditions: highest dose tested, Day 7
Method in brief: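 Mice received the test compound orally once daily at 25–200 mg/kg/day for 7 days in an exploratory (non-GLP) toxicology study. They were monitored daily for clinical signs, body weight and food consumption, with haematology, clinical chemistry and histopathology. Plasma toxicokinetic parameters, including average concentration over the dosing interval, were derived on day 1 and day 7.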

[17] = 10-day repeat dose toxicity study in dogs; assay type: in vivo; conditions: highest dose tested, Day 1
Method in brief: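 Male beagle dogs were dosed orally every other day in the fed state over a 10-day repeat-dose exploratory (non-GLP) toxicology study. They were monitored daily for clinical signs, body weight and food consumption, with haematology, clinical chemistry and histopathology. Plasma toxicokinetics were taken on day 1 to give Cav, and full toxicokinetics were not collected after the final dose.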

[18] = Plasma protein binding, dog; assay type: in vitro ADME
pig DHODH = pig DHODH (Sus scrofa, UniProt F1S3B0); assay: DHODH inhibition, DCIP spectrophotometric assay; assay type: biochemical
Sequence of pig DHODH (F1S3B0 1-395): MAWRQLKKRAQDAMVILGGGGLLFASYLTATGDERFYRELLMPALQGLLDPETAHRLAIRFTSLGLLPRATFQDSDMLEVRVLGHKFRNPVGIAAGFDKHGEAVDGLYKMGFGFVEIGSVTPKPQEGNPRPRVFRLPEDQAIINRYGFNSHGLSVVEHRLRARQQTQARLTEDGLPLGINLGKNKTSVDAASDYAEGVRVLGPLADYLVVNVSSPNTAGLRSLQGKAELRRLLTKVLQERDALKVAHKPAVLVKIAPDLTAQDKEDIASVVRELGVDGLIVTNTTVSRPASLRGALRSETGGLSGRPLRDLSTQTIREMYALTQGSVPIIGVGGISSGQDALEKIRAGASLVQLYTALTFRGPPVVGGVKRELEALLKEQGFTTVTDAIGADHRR

Caco-2 cell monolayers = assay: Caco-2 permeability; assay type: in vitro ADME
Caco-2 permeability = assay type: in vitro ADME; conditions: human, Caco-2
P. cynomolgi DHODH = P. cynomolgi DHODH (Plasmodium cynomolgi, UniProt K6UE05); assay: DHODH inhibition, DCIP spectrophotometric assay; assay type: biochemical
[19] = Plasma protein binding, rat; assay type: in vitro ADME
[20] = determined 24 h after the last dose

In the case of `Cc1cc(Nc2ccc(S(F)(F)(F)(F)F)cc2)n2nc(C(C)(F)F)nc2n1` [DSM265, 2-(1,1-difluoroethyl)-5-methyl-[N-[4-(pentafluorosulfanyl)phenyl]1,2,4]triazolo[1,5-a]pyrimidin-7-amine], the half-life (Pharmacokinetics in mice) is reported as 2 to 4 h, the “blood-stage phenotype after treatment” value (P. falciparum 3D7 [1]) is reported as “arrested parasites in the young trophozoite-stage” and the “activity against a panel of human kinases” value (panel of human kinases) is reported as “minimal activity”. For the same compound, the “activity against P. berghei DHODH” value (P. berghei DHODH) was “poor activity”, the CYP induction (CYP enzymes) was “did not induce CYP enzymes” and the “stability of solutions subjected to simulated sunlight” value [2] was “degradation”. For the same compound, the “chemical stability in the solid state” value ([2]; 30°/65% relative humidity for up to 24 months) was “chemically stable”, the EC50 (P. falciparum 3D7 [3]) was 1.8 ng/mL (≈ 4.33 nM) and the hemolytic toxicity [4] was “not hemolytic”. For the same compound, the EC50 [5] was 2.2 ng/mL (≈ 5.3 nM), the EC50 [6] was 1 to 4 ng/mL (≈ 2.41 to 9.63 nM) and the “blood concentration 23 h after the last dose, estimate of the MPC” value ([7]; 13 mg/kg/day (6.4 mg/kg b.i.d.), oral, 4 days) was 0.53 µg/mL. For the same compound, the “SCID mouse in vivo MPC (plasma)” value ([7]; blood converted to plasma with blood to plasma ratio 0.5) was 1.1 ^c μg/mL, the “Unbound SCID mouse in vivo MPC (plasma)” value ([7]; corrected with fraction unbound 0.001) was 0.0011 µg/mL and the ED90 [7, 20] was 1.5 mg/kg/12 h. The “dose at the MPC” value [7, 20] was 6.4 mg/kg/12 h, the IC50 [8] was 1.59 to 6.98 µM and the IC50 [9] was > 10000 ng/mL. For the same compound, the “plasma MPC used for the human dose prediction” value [10] was 1 to 2 µg/mL, the concentration at 24 h ([11]; dog, plasma, oral, 300 mg/kg) was 1300 ng/mL and the ECGs ([11]; oral doses of 30 and 300 mg/kg) was “within normal limits”. For the same compound, the “interaction with other antimalarials” value (P. falciparum parasites) was “additive”, the “EC50, dual gamete formation assay” value (P. falciparum gametes) was “inactive” and the IC50 (rabbit DHODH) was > 98.7 µM. The half-life [12] was 10 to 45 h, the fraction unbound [13] was 0.003 and the extent of metabolism (CYP2C8) was 0.032 μL/min/pmol CYP. The “activity against P. yoelii DHODH” value (P. yoelii DHODH) was “poor activity”, the extent of metabolism (CYP2C19) was 0.039 μL/min/pmol CYP and the EC50 ([14]; Plasmodium falciparum, NF54, read-out: EC50, early stage gametocytes stage III – IV) was > 420 ng/mL. The “EC50, early stage gametocytes stage III – IV” value ([14]; strain NF54) was “no activity”, the “mutagenic activity (Ames test)” value [15] was “non-mutagenic” and the “average plasma concentration within a dosing interval (Cav)” value [16] was 11700 ng/mL. For the same compound, the “average plasma concentration within a dosing interval (Cav)” value [17] was 16400 ng/mL, the fraction unbound [18] was 0.006 and the IC50 (pig DHODH) was > 98.7 µM. For the same compound, the BCS classification (Caco-2 cell monolayers; from high permeability and low aqueous solubility) was “BCS Class II”, the “substrate for Pgp and BCRP” value (Caco-2 cell monolayers; with verapamil and fumitremorgin C) was “not a substrate” and the Papp A→B (Caco-2 permeability) was > 30 ×10⁻⁶ cm/s. For the same compound, the IC50 (P. cynomolgi DHODH) was 0.012 µM and the fraction unbound [19] was 0.023.
